Source: ChEMBL document CHEMBL1144720, “Diarylheptanoids and a monoterpenoid from the rhizomes of Zingiber officinale: antioxidant and cytoprotective properties” (J Nat Prod, 2008)
pIC50: −log10 of the molar value. The source made the active and inactive calls. The rule behind the calls is not given here.

Assays:
Liver [1] = assay: Antioxidant activity in BALB/c mouse liver microsomes assessed as complete inhibition of free radical-induced lipid peroxidation at 40 uM after 60 mins; format: functional; conditions: Microsome
Summary of the method: (§1)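 Mouse liver microsomes subjected to free radical-induced lipid peroxidation; formation of lipid peroxides measured with compounds over a concentration range, IC50 derived; mean ± SEM, n = 4.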

Hepatocyte [2] = assay: Antioxidant activity against tert-butyl hydroperoxide-induced oxidative stress in Sprague-Dawley rat hepatocytes at 100 uM after 24 hrs by lactate dehydrogenase assay; format: functional, cell-based
Summary of the method: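 Primary rat hepatocyte cultures pretreated with compounds for 24 h, compounds removed, then exposed to tert-butyl hydroperoxide; cell damage read as lactate dehydrogenase leakage into culture medium; mean ± SEM, n = 4.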

Hepatocyte [3] = assay: Cytotoxicity against rat hepatocytes upto 100 uM after 48 hrs; format: cell-based
Summary of the method: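 Primary cultured rat hepatocytes incubated with compounds up to 100 µM for 48 h to check cytotoxicity.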

KB = assay: Cytotoxicity against human KB cells after 3 to 5 days by MTT assay; format: functional, cell-based
[4] = Antioxidant activity assessed as superoxide radical anion scavenging activity; format: functional
Summary of the method: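 In vitro superoxide scavenging: superoxide generated by phenazine methosulfate–NADH system, detected as reduced nitroblue tetrazolium absorbance at 560 nm; dose–response used to derive IC50.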

Liver [5] = assay: Antioxidant activity in BALB/c mouse liver microsomes assessed as inhibition of free radical-induced lipid peroxidation after 60 mins; format: functional, Microsome; conditions: 1 h; summary of the method: as §1
Liver [6] = assay: Antioxidant activity in BALB/c mouse liver microsomes assessed as complete inhibition of free radical-induced lipid peroxidation at 20 uM after 60 mins; format: functional; conditions: Microsome; summary of the method: as §1

Row | SMILES | Activity (Liver [1]) | Activity (Hepatocyte [2]) | Activity (Hepatocyte [3]) | Activity (KB) | pIC50 [4] | pIC50 (Liver [5]) | Activity (Liver [6])
1 | COc1cc([C@@H]2C[C@@H](O)C[C@H](CCc3ccc(O)c(O)c3)O2)cc(O)c1O | Active | Active | Non-toxic | Not toxic | 4.40 | 4.66 | 
2 | COc1cc(CCC(O)CC(=O)CCc2cc(O)c(O)c(OC)c2)ccc1O (stereo not given) |  |  | Non-toxic | Not toxic |  |  | 
3 | COc1cc(CCC(=O)CC(O)CCc2ccc(O)c(O)c2)ccc1O (stereo not given) |  | Active | Non-toxic | Not toxic | 4.44 | 4.77 | Active
4 | COc1cc(CCC(=O)CC(O)CCc2cc(O)c(O)c(OC)c2)ccc1O (stereo not given) |  |  | Non-toxic | Not toxic |  |  | 
5 | COc1cc([C@@H]2C[C@H](O)C[C@H](CCc3ccc(O)cc3)O2)cc(O)c1O | Active | Active |  |  | 4.32 | 4.55 | 
